From ChEMBL document CHEMBL3627612, “Hirsutinolide Series Inhibit Stat3 Activity, Alter GCN1, MAP1B, Hsp105, G6PD, Vimentin, TrxR1, and Importin α-2 Expression, and Induce Antitumor Effects against Human Glioma” (J Med Chem, 2015)
pIC50: −log10 of the molar value. Active and inactive are the calls of the source. The rule behind the calls is not given here.

Assays:
[1] = Cytotoxicity against mouse V-Src -transformed NIH/3T3 cells at 1 uM by trypan blue exclusion with phase contrast microscopy; type: cell-based; conditions: nih3t3, 1 µM
[2] = Cytotoxicity against mouse NIH/3T3 cells at 2.5 uM by trypan blue exclusion with phase contrast microscopy; type: cell-based; conditions: nih3t3, 2.5 µM
U-251 [3] = assay: Antiproliferative activity against human U251MG cells at 5 uM for 24 hrs by BrdU incorporation assay; type: functional, cell-based
How it was run: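 U251MG on glass coverslips treated with DMSO or 5 μM compound for 3–24 h; 10 μM BrdU added during the last 2 h. Cells fixed in 4% paraformaldehyde, stained with anti-BrdU antibody, DAPI counterstained, imaged by fluorescence microscopy and counted.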

U-251 [4] = assay: Antimitotic activity in human U251MG cells assessed as defect in chromatid structure at 8 uM after 15 hrs confocal microscopic analysis; type: functional, cell-based
How it was run: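 U251MG on coverslips synchronized by double thymidine block (2 mM), released 9 h, treated 15 h (8 μM; paclitaxel 100 nM). Fixed 4% paraformaldehyde, digitonin-permeabilized, BSA-blocked, stained for β-tubulin and MAP1B with DAPI counterstain; chromatid structure and segregation scored by confocal microscopy.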

[5] = molecular target: Stalled ribosome sensor GCN1 (Homo sapiens) (UniProt Q92616); assay: Decrease in GCN1 expression in human U251MG cells at 5 uM for 1 hr by mass spectrometry relative to control; type: functional, cell-based; conditions: U-251
Stalled ribosome sensor GCN1 (Homo sapiens), sequence (Q92616 whole entry): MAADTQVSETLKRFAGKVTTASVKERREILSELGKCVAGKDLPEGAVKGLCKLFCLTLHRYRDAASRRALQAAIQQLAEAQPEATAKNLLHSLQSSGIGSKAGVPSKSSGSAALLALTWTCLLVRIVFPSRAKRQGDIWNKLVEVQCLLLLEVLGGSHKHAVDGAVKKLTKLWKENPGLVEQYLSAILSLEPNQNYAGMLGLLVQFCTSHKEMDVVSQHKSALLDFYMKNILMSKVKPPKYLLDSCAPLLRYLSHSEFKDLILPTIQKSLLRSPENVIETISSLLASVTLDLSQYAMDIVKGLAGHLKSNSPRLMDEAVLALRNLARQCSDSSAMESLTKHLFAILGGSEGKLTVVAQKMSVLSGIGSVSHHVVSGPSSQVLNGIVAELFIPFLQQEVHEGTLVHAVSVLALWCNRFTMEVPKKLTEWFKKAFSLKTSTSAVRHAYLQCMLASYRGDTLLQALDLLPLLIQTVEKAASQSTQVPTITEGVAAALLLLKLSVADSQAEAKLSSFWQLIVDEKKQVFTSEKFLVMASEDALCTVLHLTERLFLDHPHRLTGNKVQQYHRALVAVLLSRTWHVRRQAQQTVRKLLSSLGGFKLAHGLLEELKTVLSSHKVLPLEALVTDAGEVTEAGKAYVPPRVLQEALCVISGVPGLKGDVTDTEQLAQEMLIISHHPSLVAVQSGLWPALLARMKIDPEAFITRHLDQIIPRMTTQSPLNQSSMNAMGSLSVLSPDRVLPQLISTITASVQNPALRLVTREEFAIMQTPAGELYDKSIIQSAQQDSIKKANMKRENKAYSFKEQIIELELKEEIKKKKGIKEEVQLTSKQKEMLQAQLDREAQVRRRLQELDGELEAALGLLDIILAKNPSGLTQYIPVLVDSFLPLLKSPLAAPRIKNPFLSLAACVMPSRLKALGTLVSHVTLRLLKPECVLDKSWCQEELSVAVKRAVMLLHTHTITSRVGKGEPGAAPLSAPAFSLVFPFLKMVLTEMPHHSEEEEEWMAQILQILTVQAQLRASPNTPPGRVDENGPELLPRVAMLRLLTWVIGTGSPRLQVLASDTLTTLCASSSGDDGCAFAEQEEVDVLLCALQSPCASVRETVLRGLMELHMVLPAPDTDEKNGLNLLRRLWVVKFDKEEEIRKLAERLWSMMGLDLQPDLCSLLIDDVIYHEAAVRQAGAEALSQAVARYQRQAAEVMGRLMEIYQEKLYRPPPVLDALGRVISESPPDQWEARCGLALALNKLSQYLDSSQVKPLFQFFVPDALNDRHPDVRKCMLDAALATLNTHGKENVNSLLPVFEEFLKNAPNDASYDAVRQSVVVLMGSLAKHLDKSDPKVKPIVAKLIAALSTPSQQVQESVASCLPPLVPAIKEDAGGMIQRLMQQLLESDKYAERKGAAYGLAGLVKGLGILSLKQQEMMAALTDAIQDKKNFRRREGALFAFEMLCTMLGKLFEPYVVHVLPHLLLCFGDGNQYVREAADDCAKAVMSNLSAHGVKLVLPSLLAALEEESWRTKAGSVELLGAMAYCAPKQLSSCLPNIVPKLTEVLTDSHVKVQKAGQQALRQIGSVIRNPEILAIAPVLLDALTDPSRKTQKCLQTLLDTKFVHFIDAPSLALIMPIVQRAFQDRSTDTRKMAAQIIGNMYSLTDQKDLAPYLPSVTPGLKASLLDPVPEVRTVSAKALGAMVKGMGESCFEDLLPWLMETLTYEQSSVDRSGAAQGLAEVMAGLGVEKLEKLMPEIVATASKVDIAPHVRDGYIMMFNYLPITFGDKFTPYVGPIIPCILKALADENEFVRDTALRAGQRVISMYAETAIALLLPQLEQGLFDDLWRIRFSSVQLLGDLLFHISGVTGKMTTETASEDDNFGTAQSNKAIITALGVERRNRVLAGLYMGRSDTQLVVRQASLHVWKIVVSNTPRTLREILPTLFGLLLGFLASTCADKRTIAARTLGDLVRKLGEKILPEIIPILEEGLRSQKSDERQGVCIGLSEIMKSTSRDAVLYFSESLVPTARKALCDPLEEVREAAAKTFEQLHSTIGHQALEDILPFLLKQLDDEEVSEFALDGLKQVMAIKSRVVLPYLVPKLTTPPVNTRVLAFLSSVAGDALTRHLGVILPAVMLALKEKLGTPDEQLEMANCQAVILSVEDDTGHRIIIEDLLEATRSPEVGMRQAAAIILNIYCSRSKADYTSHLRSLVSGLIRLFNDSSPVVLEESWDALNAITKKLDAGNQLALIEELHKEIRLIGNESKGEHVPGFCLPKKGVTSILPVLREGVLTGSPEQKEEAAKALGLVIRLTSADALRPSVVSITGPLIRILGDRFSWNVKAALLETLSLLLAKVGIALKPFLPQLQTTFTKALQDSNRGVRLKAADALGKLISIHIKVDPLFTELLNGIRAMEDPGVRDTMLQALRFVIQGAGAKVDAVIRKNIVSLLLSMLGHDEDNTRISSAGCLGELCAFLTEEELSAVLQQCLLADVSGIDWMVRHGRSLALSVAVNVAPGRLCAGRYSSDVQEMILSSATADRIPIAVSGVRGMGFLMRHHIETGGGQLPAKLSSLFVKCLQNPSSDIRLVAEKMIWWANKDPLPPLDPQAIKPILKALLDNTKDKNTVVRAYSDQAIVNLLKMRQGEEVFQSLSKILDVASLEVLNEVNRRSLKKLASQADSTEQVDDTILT
How it was run: (§1)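 U251MG cells treated 1 h with 5 μM compound; whole-cell lysates analyzed by global proteomics mass spectrometry; protein levels expressed relative to DMSO-treated cells.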

[6] = Decrease in G6PD expression in human U251MG cells at 5 uM for 1 hr by mass spectrometry relative to control; type: functional, cell-based; conditions: U-251; how it was run: as §1
[7] = molecular target: Microtubule-associated protein 1B (Homo sapiens) (UniProt P46821); assay: Decrease in MAP1B expression in human U251MG cells at 5 uM for 1 hr by mass spectrometry relative to control; type: functional, cell-based; conditions: U-251; how it was run: as §1
[8] = molecular target: Stalled ribosome sensor GCN1 (Homo sapiens) (UniProt Q92616); assay: Decrease in GCN1 expression in human U251MG cells at 5 uM for 2 hrs by immunoblot analysis; type: functional, cell-based; conditions: U-251
[9] = molecular target: Heat shock protein 105 kDa (Homo sapiens) (UniProt Q92598); assay: Decrease in Hsp105 expression in human U251MG cells at 5 uM for 2 hrs by immunoblot analysis; type: functional, cell-based; conditions: U-251
Heat shock protein 105 kDa (Homo sapiens), sequence (Q92598 whole entry): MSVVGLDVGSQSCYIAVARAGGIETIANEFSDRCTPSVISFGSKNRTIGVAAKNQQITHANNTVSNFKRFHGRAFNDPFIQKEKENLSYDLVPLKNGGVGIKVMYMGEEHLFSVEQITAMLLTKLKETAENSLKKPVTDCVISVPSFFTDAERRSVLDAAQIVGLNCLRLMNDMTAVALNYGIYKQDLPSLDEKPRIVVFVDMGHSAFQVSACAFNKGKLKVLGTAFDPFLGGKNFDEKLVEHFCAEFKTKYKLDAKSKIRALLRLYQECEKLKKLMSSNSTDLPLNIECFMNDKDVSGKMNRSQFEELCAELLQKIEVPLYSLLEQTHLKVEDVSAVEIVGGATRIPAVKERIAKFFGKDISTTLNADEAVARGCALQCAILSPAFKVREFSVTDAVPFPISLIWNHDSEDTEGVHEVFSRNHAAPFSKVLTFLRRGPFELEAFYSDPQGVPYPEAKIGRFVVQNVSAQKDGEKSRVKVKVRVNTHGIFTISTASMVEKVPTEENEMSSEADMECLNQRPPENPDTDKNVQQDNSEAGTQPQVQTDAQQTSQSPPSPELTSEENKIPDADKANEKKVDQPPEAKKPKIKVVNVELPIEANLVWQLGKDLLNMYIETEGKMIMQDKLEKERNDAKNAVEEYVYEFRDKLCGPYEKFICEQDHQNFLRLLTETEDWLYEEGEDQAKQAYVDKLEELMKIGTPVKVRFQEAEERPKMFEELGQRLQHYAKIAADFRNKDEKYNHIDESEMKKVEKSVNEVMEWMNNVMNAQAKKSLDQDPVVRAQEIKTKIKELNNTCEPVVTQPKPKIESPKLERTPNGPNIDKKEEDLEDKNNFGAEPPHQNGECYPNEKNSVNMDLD

[10] = Decrease in TrxR1 expression in human U251MG cells at 5 uM for 2 hrs by immunoblot analysis; type: functional, cell-based; conditions: U-251
[11] = Decrease in vimentin expression in human U251MG cells at 5 uM for 2 hrs by immunoblot analysis; type: functional, cell-based; conditions: U-251
[12] = Decrease in G6PD expression in human U251MG cells at 5 uM for 2 hrs by immunoblot analysis; type: functional, cell-based; conditions: U-251
[13] = molecular target: Heat shock protein 105 kDa (Homo sapiens) (UniProt Q92598); assay: Decrease in Hsp105 expression in human U373MG cells at 5 uM for 2 hrs by immunoblot analysis; type: functional, cell-based; conditions: U-373MG ATCC
[14] = Decrease in TrxR1 expression in human U373MG cells at 5 uM for 2 hrs by immunoblot analysis; type: functional, cell-based; conditions: U-373MG ATCC
[15] = molecular target: Microtubule-associated protein 1B (Homo sapiens) (UniProt P46821); assay: Decrease in MAP1B expression in human U373MG cells at 5 uM for 2 hrs by immunoblot analysis; type: functional, cell-based; conditions: U-373MG ATCC
[16] = molecular target: Stalled ribosome sensor GCN1 (Homo sapiens) (UniProt Q92616); assay: Decrease in GCN1 expression in human Glioma (G22) patient derived xenograft cells at 5 uM for 2 hrs by immunoblot analysis; type: functional; conditions: Glioma cell
[17] = molecular target: Heat shock protein 105 kDa (Homo sapiens) (UniProt Q92598); assay: Decrease in Hsp105 expression in human Glioma (G22) patient derived xenograft cells at 5 uM for 2 hrs by immunoblot analysis; type: functional; conditions: Glioma cell
Glioma cell = assay: Increase in importin subunit alpha2 expression in human Glioma (G22) patient derived xenograft cells at 5 uM for 2 hrs by immunoblot analysis; type: functional
[18] = Decrease in TrxR1 expression in human Glioma (G22) patient derived xenograft cells at 5 uM for 2 hrs by immunoblot analysis; type: functional; conditions: Glioma cell
[19] = Decrease in vimentin expression in human Glioma (G22) patient derived xenograft cells at 5 uM for 2 hrs by immunoblot analysis; type: functional; conditions: Glioma cell
[20] = Decrease in G6PD expression in human Glioma (G22) patient derived xenograft cells at 5 uM for 2 hrs by immunoblot analysis; type: functional; conditions: Glioma cell
[21] = molecular target: Microtubule-associated protein 1B (Homo sapiens) (UniProt P46821); assay: Decrease in MAP1B expression in human Glioma (G22) patient derived xenograft cells at 5 uM for 2 hrs by immunoblot analysis; type: functional; conditions: Glioma cell
U-251 [22] = assay: Antitumor activity against human U251MG cells xenografted in mouse assessed as decrease in tumor growth at 2 mg/kg three times a week for 33 days administered via oral gavage; type: functional, organism-based
How it was run: (§2)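 Female athymic nude mice, 4 weeks old, given subcutaneous flank injections of 7.3×10^6 U251MG cells in PBS/matrigel; dosing began at 170–250 mm3 tumors (day 20). Oral gavage 2 mg/kg, vehicle 1% DMSO, for 33 days. Caliper volumes V = 0.52×a²×b, compared with vehicle by paired t test; tumor lysates immunoblotted for pStat3, Stat3, GAPDH.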

U-251 [23] = assay: Antitumor activity against human U251MG cells xenografted in mouse assessed as decrease in pStat3 level in tumor at 2 mg/kg three times a week for 33 days administered via oral gavage by immunoblot analysis; type: functional, organism-based; how it was run: as §2
U-251 [24] = assay: Antitumor activity against human U251MG cells xenografted in mouse assessed as decrease in Stat3 level in tumor at 2 mg/kg three times a week for 33 days administered via oral gavage by immunoblot analysis; type: functional, organism-based; how it was run: as §2
Mus musculus [25] = assay: Toxicity in mouse xenografted with U251MG cells assessed as loss of appetite at 2 mg/kg three times a week for 33 days administered via oral gavage; type: organism-based, U-251; conditions: in vivo, 792 h
How it was run: (§3)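 Four-week-old female athymic nude mice, injected subcutaneously in the left flank with 7.3×10^6 U251MG cells in PBS/matrigel (1:1). Tumors of 170–250 mm^3 formed by day 20, and groups were matched for mean size. Dosing was 2 mg/kg by oral gavage, three times weekly for 33 days, with 1% DMSO vehicle. Animals were monitored daily and weighed every 3 days.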

Mus musculus [26] = assay: Toxicity in mouse xenografted with U251MG cells assessed as activity at 2 mg/kg three times a week for 33 days administered via oral gavage; type: organism-based, U-251; conditions: in vivo, 792 h; how it was run: as §3
[27] = Cytotoxicity against mouse NIH/3T3 cells after 72 hrs by cyquant cells; type: cell-based; conditions: NIH3T3, 72 h
How it was run: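 CyQuant proliferation assay after 72 h compound exposure of cultured cells; relative viability normalized to DMSO-treated control; IC50 values derived. Glioma lines grown in RPMI or DMEM with 10% FBS and 1% nonessential amino acids.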

[28] = molecular target: Signal transducer and activator of transcription 3 (Homo sapiens, UniProt P40763); assay: Inhibition of Stat3 activity in human U251MG cells assessed as decrease in Mcl-1 expression at 5 uM after 24 hrs by immunoblot analysis; type: cell-based; conditions: U-251
Signal transducer and activator of transcription 3, sequence (P40763 whole entry): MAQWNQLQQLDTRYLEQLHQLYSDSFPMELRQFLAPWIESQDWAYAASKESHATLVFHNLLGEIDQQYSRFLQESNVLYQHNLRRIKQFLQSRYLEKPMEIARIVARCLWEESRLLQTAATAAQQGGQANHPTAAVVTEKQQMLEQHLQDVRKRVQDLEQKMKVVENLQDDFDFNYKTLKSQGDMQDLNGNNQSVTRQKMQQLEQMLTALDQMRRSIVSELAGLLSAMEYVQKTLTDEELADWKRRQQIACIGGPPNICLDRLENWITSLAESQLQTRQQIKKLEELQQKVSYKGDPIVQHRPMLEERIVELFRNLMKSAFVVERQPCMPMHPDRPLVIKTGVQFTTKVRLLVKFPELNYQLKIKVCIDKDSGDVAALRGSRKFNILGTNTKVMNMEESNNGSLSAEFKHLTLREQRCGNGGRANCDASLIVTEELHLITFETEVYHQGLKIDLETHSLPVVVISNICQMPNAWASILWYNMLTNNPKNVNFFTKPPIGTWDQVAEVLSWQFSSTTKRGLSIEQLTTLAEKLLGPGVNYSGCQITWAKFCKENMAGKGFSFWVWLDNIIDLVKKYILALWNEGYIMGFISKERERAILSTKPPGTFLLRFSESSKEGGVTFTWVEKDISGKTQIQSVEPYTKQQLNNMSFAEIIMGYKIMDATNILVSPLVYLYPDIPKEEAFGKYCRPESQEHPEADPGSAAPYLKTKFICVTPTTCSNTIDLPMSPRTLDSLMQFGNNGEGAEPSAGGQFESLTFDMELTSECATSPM
How it was run: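 U251MG cells treated with 5 μM compound for 0–24 h. Whole-cell lysates immunoblotted for pStat3, Stat3, c-Myc, Bcl-2, Bcl-xL, Mcl-1, GAPDH. Control was 0.025% DMSO.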

[29] = molecular target: Heat shock protein 105 kDa (Homo sapiens) (UniProt Q92598); assay: Decrease in Hsp105 expression in human U251MG cells at 5 uM for 1 hr by mass spectrometry relative to control; type: functional, cell-based; conditions: U-251; how it was run: as §1
[30] = Decrease in TNAP2 expression in human U251MG cells at 5 uM for 1 hr by mass spectrometry relative to control; type: functional, cell-based; conditions: U-251
How it was run: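 Global proteomic mass spectrometry of lysates from U251MG cells treated 1 h with 5 μM compound; protein levels expressed relative to DMSO-treated cells.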

Compound	Activity (U-251 [3])	Activity (U-251 [4])	fold change (FC) [7]	inhibition [8]	inhibition [9]	inhibition [10]	inhibition [11]	inhibition [12]	inhibition [13]	inhibition [14]	inhibition [15]	inhibition [16]	inhibition [17]	Activity (Glioma cell)	inhibition [18]	inhibition [19]	inhibition [20]	inhibition [21]	Activity (U-251 [22])	Activity (U-251 [23])	also measured
C/C=C(\C)C(=O)OCC1=C2/C(=C\[C@@]3(C)CC[C@](O)(O3)[C@H](C)C[C@@H]2O)OC1=O	Active	Active	0.413	Active	Active	Active	Active	Active	Active	Active	Active	Active	Active	Active	Active	Active	Active	Active	Active	Active	Activity [1]: Toxic; Activity [2]: Non-toxic; fold change (FC) [5]: 0.555; fold change (FC) [6]: 0.275; Activity (U-251 [24]): Active; Activity (Mus musculus [25]): Non-toxic; Activity (Mus musculus [26]): Non-toxic
C/C=C(\C)C(=O)O[C@H]1C[C@@H](C)[C@]2(O)CC[C@](C)(/C=C3/OC(=O)C(COC(C)=O)=C31)O2	Active	Active	0.649	Active	Active	Active	Active	Active	Active	Active	Active	Active	Active	Active	Active	Active	Active	Active	Active	Active	pIC50 [27]: 5.70; inhibition [28]: Active; fold change (FC) [29]: 0.501; fold change (FC) [30]: 0.449; Activity (U-251 [24]): Active; Activity (Mus musculus [25]): Non-toxic; Activity (Mus musculus [26]): Non-toxic
